Screens: PubChem BioAssay, several laboratories
UPR CHOP act = activators of apoptotic CHOP UPR arm, primary screen, cell-based, CHO-CHOP luciferase reporter, luminescence, uHTS | UPR activation; percent of tunicamycin response over DMSO baseline | activation, % at 10 µM | 0.34% of 330,000 active | AID 449763, 2010;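 active = at 10 µM dose, activation of 40% or more, normalized to positive control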;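 also: 100% = tunicamycin at 10 µg/mL and 0% = DMSO alone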
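Assay system: CHO-CHOP cells, stable luciferase reporter of PERK-eIF2a-CHOP signalling / Buffer or medium: F12 plus 10% serum / Compound dosing: one dose, 10 µM in 0.5% DMSO / Times: 6 h compound treatment, 37 °C / Technique: luciferase luminescence / Read-out: % reporter activation, DMSO baseline versus tunicamycin full activation / Benchmarks: tunicamycin and DMSO controls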
PfM18AAP inh-1 = PfM18AAP inhibitors, malaria aminopeptidase, primary screen, biochemical, QFRET, recombinant enzyme | H-Glu-NHMec fluorogenic cleavage | M18 aspartyl aminopeptidase (Plasmodium falciparum 3D7) | AID 1822, 2009 | 1.2% of 290,000 active | inhibition, % at 7.35 µM;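 active = inhibition above the campaign mean inhibition over all tested compounds plus 3 SD, cut at about 28% in these data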;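 also: 0% = plate median of test compound wells and 100% = 2 mM ZnCl2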
CHOP inhibitor = inhibitors of CHOP promoter induction, primary screen, cell-based, unfolded protein response, luciferase reporter. 3.8% of 220,000 active. inhibition, % at 10 µM. CHO-K1 CHOP-promoter luciferase, tunicamycin-induced, 15-18 h. AID 2732, 2010;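 active = compounds that reduced the stress-induced luciferase reporter signal by more than about 70% of percent inhibition, limit read from the data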;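 also: 0% = tunicamycin plus vehicle and 100% = wells without tunicamycin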
p97 inhibitor = inhibitors of human p97 ATPase, primary screen, biochemical | recombinant p97 ATPase, Kinase-Glo ATP luminescence, 3 h | inhibition, % at 8 µM | 0.42% of 220,000 active | AID 1481, 2009; in the data active = inhibition above about 15%;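 also: 0% = DMSO vehicle and 100% = wells lacking enzyme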
Target sequence (P55072 whole entry, looked up): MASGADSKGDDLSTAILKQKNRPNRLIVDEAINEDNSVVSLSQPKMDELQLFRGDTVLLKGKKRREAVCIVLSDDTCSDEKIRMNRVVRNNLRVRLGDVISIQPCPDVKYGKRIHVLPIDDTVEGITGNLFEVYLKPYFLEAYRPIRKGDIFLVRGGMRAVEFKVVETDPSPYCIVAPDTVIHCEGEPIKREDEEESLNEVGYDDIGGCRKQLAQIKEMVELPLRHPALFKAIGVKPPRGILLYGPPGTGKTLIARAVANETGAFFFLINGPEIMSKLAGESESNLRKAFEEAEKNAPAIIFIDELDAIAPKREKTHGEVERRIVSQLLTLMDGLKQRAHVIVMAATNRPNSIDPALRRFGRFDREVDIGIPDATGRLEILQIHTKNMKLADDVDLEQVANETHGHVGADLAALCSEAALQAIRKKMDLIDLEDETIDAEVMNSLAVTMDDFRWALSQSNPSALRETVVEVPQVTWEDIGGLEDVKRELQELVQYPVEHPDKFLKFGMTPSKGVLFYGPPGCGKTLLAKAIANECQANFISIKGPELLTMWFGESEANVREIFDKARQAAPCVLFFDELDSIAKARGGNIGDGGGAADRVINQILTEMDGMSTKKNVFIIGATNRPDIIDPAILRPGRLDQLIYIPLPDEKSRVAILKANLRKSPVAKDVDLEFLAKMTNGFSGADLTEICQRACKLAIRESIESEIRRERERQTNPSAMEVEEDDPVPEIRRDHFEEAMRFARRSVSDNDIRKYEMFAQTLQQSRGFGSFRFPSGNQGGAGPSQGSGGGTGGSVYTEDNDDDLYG
UPR XBP1 act = activators of adaptive XBP1 UPR arm, primary screen, cell-based, CHO-XBP1 luciferase reporter, luminescence, uHTS | IRE1-XBP1 UPR activation; percent of tunicamycin response, DMSO as zero | activation, % at 20 µM | 0.33% of 330,000 active;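 active = versus positive control, 20 µM dose yields 30% or more activation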;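 also: 100% = tunicamycin at 10 µg/mL and 0% = DMSO only wells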
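incubation = overnight seeding at 37 °C, 6 h compound treatment at 37 °C | assay system = CHO-XBP1 cells stably carrying IRE1-XBP1-driven luciferase reporter | input = 1000 cells per well | detection = luciferase luminescence | dosing = single point, 20 µM final compound, 1% DMSO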
NS3 helicase inh = inhibitors of HCV NS3 helicase, primary screen, biochemical, Cy5 molecular beacon fluorescence | NS3 helicase DNA unwinding | 0.56% of 290,000 active | Hepatitis C virus NS3 helicase | inhibition, % at 10.9 µM;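 active = inhibition above the mean of all tested compounds plus 3 SD, set per campaign, cut at about 35% in these data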;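 also: 0% = DMSO wells and 100% = thioflavine S control wells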
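Assay system: hepatitis C virus NS3 helicase domain fragment enzyme. Also added: annealed dual-labelled DNA beacon duplex, ATP-started. Timing: 1 h reaction at 25 °C, ATP-initiated. Technique: Cy5 fluorescence at 0 and 60 min, beacon hairpin quenching. Evaluation: % inhibition of unwinding. Replication: one well per compound.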
NS3 hel confirm = HCV NS3 helicase inhibitors, retest, confirmation, biochemical, Cy5 molecular beacon fluorescence, triplicate. shares compounds with NS3 helicase inh. 31% of 1,600 active. inhibition, % at 10.9 µM. NS3 helicase DNA unwinding. AID 1943, 2009;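 active = inhibition above the mean of all tested compounds plus 3 SD, cutoff set per campaign, cut at about 36% in these data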
DNA FID counter = compounds displacing fluorescent DNA intercalator, artefact control for HCV NS3 helicase inhibitor project, biochemical, FID fluorescence, triplicate | inhibition, % at 7.9 µM | 4% of 1,600 active | AID 1945, 2009 | DNA fluorescent intercalator displacement | shares compounds with NS3 helicase inh; in the data active = inhibition above about 37%;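 also: 0% = vehicle and 100% = reference compound; higher means more displacement of ethidium bromide from the DNA hairpin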
FID counter DR = compounds displacing fluorescent intercalator from DNA, dose response, counter-screen for HCV NS3 helicase inhibitor project, biochemical, fluorescence; IC50, µM; shares compounds with NS3 helicase inh; AID 2172, 2009; fluorescent intercalator displacement from DNA; 120 tested, under 10 active; call rule not given here
PfM18AAP inh-2 = PfM18AAP inhibitors, malaria aminopeptidase, confirmation, biochemical, QFRET, recombinant enzyme, triplicate. inhibition, % at 7.35 µM. H-Glu-NHMec fluorogenic cleavage. shares compounds with PfM18AAP inh-1. 28% of 2,400 active;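 active = mean inhibition over replicate wells above the hit cutoff set for the earlier primary screen, cut at about 29% in these data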;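 also: 0% = median of test compound wells and 100% = 2 mM ZnCl2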
CTSL1 counter = cathepsin L1 inhibitors, retest, confirmation, counter-screen for PFM18AAP inhibitor project, biochemical, QFRET, triplicate. shares compounds with PfM18AAP inh-1. purified cathepsin L1, Z-Leu-Arg-MCA fluorescence. inhibition, % at 5.96 µM. 2,400 tested, under 10 active. AID 2178, 2009;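 active = average inhibition across replicates above the hit cutoff set in the earlier primary screen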;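 also: 0% = median of test compound wells and 100% = Z-Phe-Ala-diazomethylketone 1 µM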
Active calls of the source: *; / = no result given. A selection: hits, their analogues and other compounds. The true share with any hit is near 4.5%.

SMILES | UPR CHOP act | PfM18AAP inh-1 | CHOP inhibitor | p97 inhibitor | UPR XBP1 act | NS3 helicase inh | NS3 hel confirm | DNA FID counter | others
O=C1/C(=C/c2ccco2)SC(=S)N1C1CCS(=O)(=O)C1 (configuration not stated) | -1 | 31* | -23 | 5 | -6 | 38* | -26 | 0
COc1ccc(O)c(/C=C2/SC(=S)N(Cc3ccccc3)C2=O)c1 | 1 | 42* | / | / | -4 | 12 | / | / | PfM18AAP inh-2=-4;CTSL1 counter=4
COc1cccc(C2C(C#N)=C(N)OC3=C2C(=O)CC(c2ccco2)C3)c1OCc1ccc(F)cc1 (configuration not stated) | 1 | 35* | 15 | 9 | -3 | 39* | 64* | -3 | FID counter DR=>79;PfM18AAP inh-2=-53;CTSL1 counter=-6
COc1cccc(C2C(C(=O)c3cc4ccccc4o3)=C(O)C(=O)N2c2cc(C)on2)c1 (configuration not stated) | 1 | 15 | / | / | -5 | 41* | 105* | 5
CNC(=O)c1ccccc1-c1cn(C)c2ccccc2c1=O | 0 | 0 | -4 | 10 | -1 | -1 | / | /
CCCn1c(=O)[nH]c(=O)c2c(C(F)(F)F)cc(-c3ccc(C)cc3)nc21 | 3 | 3 | 6 | 1 | 19 | -11 | / | /
COc1ccc(C(=O)Nc2cc(Cl)ccc2-n2cncn2)c(OC)c1OC | -1 | / | / | / | -3 | / | / | /
Cn1ccnc1/C(=N\NC(=O)c1ccccc1)c1cccc([N+](=O)[O-])c1 | -1 | 3 | -2 | 6 | -2 | -3 | / | /
CCOC(=O)c1c(NC(=O)COC(=O)Cc2c[nH]c3ccccc23)sc(C(=O)N(C)C)c1C | -1 | / | / | / | 0 | / | / | /
CCCCNC(=O)CSc1nc2ccccc2n1S(=O)(=O)c1ccc(Br)cc1 | -2 | -6 | 23 | -2 | -3 | -3 | / | /
NNc1nc2sc3c(c2c(=O)n1Cc1ccccc1)CCC3 | -1 | -11 | 4 | -4 | 0 | 44* | 10 | -16
COc1cc(C)ccc1OCc1cc(C(=O)N(Cc2c(C)nn(C)c2C)C2CC2)no1 | 6 | 5 | / | / | -8 | -2 | / | /
CCOC(=O)/C(Sc1nc(-c2ccccc2)cc(-c2ccccc2)c1C#N)=C(\C)O | -1 | 2 | / | / | 1 | 10 | / | /
CCc1cc2cc3c(cc2nc1SCC(=O)Nc1c[nH]c(=O)[nH]c1=O)OCO3 | -1 | 8 | / | / | -1 | 41* | -3 | 2
Cc1cc(C(=O)Nc2sc3c(c2C#N)CCCC3)no1 | 3 | 5 | 0 | -3 | 3 | -1 | / | /
CCOc1cccc(NC(=O)/C(C#N)=C\c2cn(CC(=O)O)c3ccccc23)c1 | 1 | -7 | / | / | -4 | 40* | 49* | -7
COCCn1c(=S)[nH]c2ccc(N(C)C)cc2c1=O | -1 | 40* | 4 | 7 | -2 | 39* | -9 | 6 | PfM18AAP inh-2=-3;CTSL1 counter=2
O=C(c1ccc(Cl)cc1Cl)C1(n2cncn2)Oc2ccccc2C1O (configuration not stated) | -1 | 36* | -22 | 8 | 0 | -7 | / | / | PfM18AAP inh-2=4;CTSL1 counter=-4
Cc1ccc(C(c2cc(Cl)c3cccnc3c2O)N2CCN(C)CC2)cc1 (configuration not stated) | 20 | 4 | / | / | 15 | 42* | 70* | 67*
Cc1ccc2nc3n(c(=O)c2c1)-c1ccccc1C(=O)NC3Cc1ccc(O)cc1 (configuration not stated) | 2 | / | / | / | 2 | / | / | /
Cc1nonc1C(=O)N/N=C/c1ccc(O)cc1O | 0 | 17 | 66 | -9 | 2 | 2 | / | /
CC(/C=N/n1c(-c2cc(C)[nH]n2)n[nH]c1=S)=C\c1ccco1 | 2 | 36* | -14 | 7 | -2 | 45* | -16 | -5 | PfM18AAP inh-2=-26;CTSL1 counter=-2
COc1ccc(/C=N\NC(=O)c2ccccc2)cc1COc1ccc(F)cc1 | 0 | 4 | / | / | -3 | 46* | -12 | -35
COC(=O)c1cn[nH]c1NC(=S)Nc1ccc(C)cc1Cl | 2 | -4 | -34 | 1 | -2 | 5 | / | /
Cc1nc(NN)c2c3c(sc2n1)COC(C)(C)C3 | -2 | 58* | / | / | -2 | -5 | / | / | PfM18AAP inh-2=16;CTSL1 counter=-7
SMILES | UPR CHOP act | PfM18AAP inh-1 | CHOP inhibitor | p97 inhibitor | UPR XBP1 act | NS3 helicase inh | NS3 hel confirm | DNA FID counter | others
c1ccc2c(c1)Nc1nccnc1S2 | / | 36* | 16 | 1 | / | -7 | / | / | PfM18AAP inh-2=4;CTSL1 counter=-7
COc1cccc(=O)c2c(C)n(CC(=O)c3ccccc3)c(C)c12 | -1 | 2 | 5 | 8 | -1 | 58* | -14 | -16
COc1ccc(NC2CCCN(C(=O)CSc3ccccn3)C2)cc1OC (configuration not stated) | 2 | 16 | / | / | -3 | 2 | / | /
NS(=O)(=O)c1ccc(N=Nc2ccc(=O)[nH]c2O)cc1 | / | 17 | 12 | 4 | / | 32 | -17 | 13
c1cc2c(cc1Nc1nc(-c3ccc4c(c3)OCO4)cs1)OCCO2 | 4 | 4 | 18 | 6 | 2 | 8 | / | /
O=C1ON=C(c2ccccc2)/C1=C/c1ccc(O)c(O)c1 | 5 | 60* | / | / | 9 | 46* | 17 | 4 | PfM18AAP inh-2=37*;CTSL1 counter=-4
O=C(/C=C/c1cccc(F)c1)N1CCN(c2ccccn2)CC1 | 1 | 10 | -10 | -1 | -1 | -21 | / | /
Cc1cc(NC(=O)CSCC(=O)N(c2ccc(F)cc2)C(C(=O)NC2CCCCC2)c2ccc(O)c(O)c2)no1 (configuration not stated) | -2 | 68* | 13 | 5 | -3 | -5 | / | / | PfM18AAP inh-2=52*;CTSL1 counter=1
